# Experimental data from publication PMC9057764 (RSC Advances, 2020).
# “Also recorded” adds a separate entry of the source. Where two headings read alike, the source gives them in different places.
# Experiments:
# HCT-15 [1] = assay: NCI five-dose screen, colon cancer; type: cell-based; conditions: Homo sapiens; for GI50: HCT-15
# Outline: (§1)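 This was the NCI five-dose screen on the 60-cell-line human cancer panel, covering nine tumour types. It was given to compounds that met the single-dose criteria. GI50 is the concentration giving 50% growth inhibition, TGI the concentration giving 100% growth inhibition, and LC50 the concentration giving 50% lethality. MG-MID is the mean over all cell lines tested.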
# KM12 [2] = assay: NCI five-dose screen, colon cancer; type: cell-based; conditions: Homo sapiens; for GI50: KM12
# Outline: as §1
# HCT-116 [3] = assay: NCI five-dose screen, colon cancer; type: cell-based; conditions: Homo sapiens; for GI50: HCT-116
# Outline: as §1
# CCRF-CEM [4] = assay: NCI five-dose screen, leukemia; type: cell-based; conditions: Homo sapiens
# Outline: as §1
# SW-620 [5] = assay: NCI five-dose screen, colon cancer; type: cell-based; conditions: Homo sapiens; for GI50: SW-620
# Outline: as §1
# HCC-2998 [6] = assay: NCI five-dose screen, colon cancer; type: cell-based; conditions: Homo sapiens; for GI50: HCC 2998; for CC50: HCC 2998, read-out: LC50
# Outline: as §1
# COLO 205 = assay: NCI five-dose screen, colon cancer; type: cell-based; conditions: Homo sapiens; for GI50: COLO 205; for CC50: COLO 205, read-out: LC50
# Outline: as §1
# HT29 [7] = assay: NCI five-dose screen, colon cancer; type: cell-based; conditions: Homo sapiens, HT-29
# Outline: as §1
# [8] = Cytotoxicity in normal cells; type: cell-based, human; conditions: human, WI-38 normal fibroblasts
# Outline: (§2)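 Normal human WI-38 fibroblasts were exposed to a concentration series of test compound, with doxorubicin as positive control and three wells per concentration. IC50 came from dose–response curves averaged over two parallel experiments and is given as mean ± SEM versus untreated cells. Selectivity index = WI-38 IC50 / median GI50 from the NCI cancer panel.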
# [9] = tested on: human normal fibroblasts (WI-38); assay: Cytotoxicity in normal cells; type: cell-based; conditions: SI = WI-38 IC50/median GI50
# Outline: as §2
# panel of 60 cell lines = assay: NCI five-dose screen, whole panel; type: cell-based; conditions: Homo sapiens; for CC50: read-out: Median LC50 (MG-MID)
# Outline: as §1
# SR [10] = assay: NCI five-dose screen, leukemia; type: cell-based; conditions: Homo sapiens
# Outline: as §1
# RPMI-8226 = assay: NCI five-dose screen, leukemia; type: cell-based; conditions: Homo sapiens; for GI50: RPMI-8226
# Outline: as §1
# MOLT-4 [11] = assay: NCI five-dose screen, leukemia; type: cell-based; conditions: Homo sapiens
# Outline: as §1
# 60 cancer cell lines = assay: NCI single dose; type: cell-based, human; conditions: for GI% values, range over cell lines: 10 μM, range over the leukemia and colon cancer cell lines of Table 2; for inhibition at 10 µM: Homo sapiens, read-out: Mean percent growth inhibition (MPGI)
# Outline: (§3)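 This was the NCI primary screen: test compound at one concentration of 10 μM against the 60-cell-line human cancer panel, covering leukemia, NSCLC, melanoma, colon, CNS, ovarian, renal, prostate and breast lines. The read-out was percent growth inhibition for each cell line. Compounds meeting the threshold went on to the five-dose screen.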
# SR [12] = assay: NCI single dose; type: cell-based; conditions: Homo sapiens, read-out: percent growth inhibition
# Outline: as §3
# p53 = assay: Gene expression by real time PCR in HepG2; type: cell-based; conditions: Homo sapiens, HepG2, 8 h, read-out: p53 expression, fold induction from untreated cells
# Outline: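 HepG2 cells treated with test compound; p53 transcript measured within a panel that also covered cdk1, caspase 3, topoII and txnrd1, and expressed relative to untreated cells. Values given as mean ± SEM of two independent experiments, with significance set at p < 0.05 versus untreated cells.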
# K-562 [13] = assay: NCI five-dose screen, leukemia; type: cell-based; conditions: Homo sapiens, K562
# Outline: as §1
# HL-60 (TB) = assay: cells; conditions: Homo sapiens; for GI50: HL-60
# HT29 [14] = assay: NCI single dose; type: cell-based; conditions: Homo sapiens, HT-29, read-out: percent growth inhibition
# Outline: as §3
# cleaved caspase-3 = assay: Active cleaved caspase 3 activity in HepG2 cells; type: cell-based; conditions: for effect on activity of cleaved active caspase 3: HepG2 (Fig. 5B)
# [15] = tested on: topoisomerase II (topoII); assay: Gene expression by real time PCR in HepG2; type: cell-based; conditions: HepG2, approximate value in text
# [16] = tested on: topoisomerase II (Topo II); assay: Topo II concentration in HepG2 cells, sandwich ELISA; type: cell-based; conditions: HepG2, IC50 concentrations, 8 hours, ELISA (Fig. 5A)
# Outline: (§4)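 HepG2 cells were treated with test compound, with doxorubicin as reference. Cellular p38 MAPK and Topo II protein concentrations were then measured with commercial sandwich ELISA kits. Each compound had three wells, and the experiment was run twice. Values are mean ± SEM, with significance tested against untreated cells.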
# [17] = tested on: cyclin-dependent kinase 1 (cdk1); assay: Gene expression by real time PCR in HepG2; type: cell-based; conditions: HepG2, approximate value in text
# [18] = tested on: p38 mitogen-activated protein kinase (MAPK); assay: MAPK concentration in HepG2 cells, sandwich ELISA; type: cell-based; conditions: HepG2, IC50 concentrations, 8 hours, ELISA (Fig. 5C)
# Outline: as §4
# HCT-15 [19] = assay: NCI single dose; type: cell-based; conditions: Homo sapiens, HCT-15, read-out: percent growth inhibition
# Outline: as §3
# HCC-2998 [20] = assay: NCI single dose; type: cell-based; conditions: Homo sapiens, HCC 2998, read-out: percent growth inhibition
# Outline: as §3
# K-562 [21] = assay: NCI single dose; type: cell-based; conditions: Homo sapiens, K562, read-out: percent growth inhibition
# Outline: as §3
# HCT-116 [22] = assay: NCI single dose; type: cell-based; conditions: Homo sapiens, HCT-116, read-out: percent growth inhibition
# Outline: as §3
# MOLT-4 [23] = assay: NCI single dose; type: cell-based; conditions: Homo sapiens, MOLT-4, read-out: percent growth inhibition
# Outline: as §3
# CCRF-CEM [24] = assay: NCI single dose; type: cell-based; conditions: Homo sapiens, read-out: percent growth inhibition
# Outline: as §3
# SW-620 [25] = assay: NCI single dose; type: cell-based; conditions: Homo sapiens, SW-620, read-out: percent growth inhibition
# Outline: as §3
# KM12 [26] = assay: NCI single dose; type: cell-based; conditions: Homo sapiens, KM12, read-out: percent growth inhibition
# Outline: as §3
smiles,measurement,setting,value
"COc1ccc(-c2ccc(-c3ccc(C(=N)N)nc3)s2)cc1.Cl [Compound 4a, 5-[5-(4-Methoxyphenyl)thiophen-2-yl]picolinamidine hydrochloride salt]",GI50,HCT-15 [1],1270 nM
same,CC50,"HCT-15 [1]; HCT-15, read-out: LC50",5710 nM
same,GI50,KM12 [2],1810 nM
same,CC50,"KM12 [2]; KM12, read-out: LC50",6030 nM
same,GI50,HCT-116 [3],1620 nM
same,GI50,CCRF-CEM [4],1430 nM
same,GI50,SW-620 [5],430 nM
same,CC50,"SW-620 [5]; SW-620, read-out: LC50",4980 nM
same,GI50,HCC-2998 [6],1820 nM
same,CC50,HCC-2998 [6],6380 nM
same,GI50,COLO 205,1890 nM
same,CC50,COLO 205,8130 nM
same,GI50,HT29 [7],880 nM
same,IC50 at 48 h,[8],21100 ± 3100 nM
same,selectivity index (SI),[9],13.0
same,GI50,panel of 60 cell lines; read-out: Median GI50 (MG-MID),1620 nM
same,CC50,panel of 60 cell lines,8120 nM
same,GI50,SR [10],340 nM
same,GI50,RPMI-8226,2130 nM
same,GI50,MOLT-4 [11],1900 nM
same,"GI% values, range over cell lines",60 cancer cell lines,−7.17 to −86.03%
same,inhibition at 10 µM,60 cancer cell lines,-28.8%
same,inhibition at 10 µM,SR [12],99.7%
same,fold induction at 0.1 µM,p53,1.19 ± 0.43
same,GI50,K-562 [13],1090 nM
same,GI50,HL-60 (TB),1780 nM
"COc1ccc(-c2ccc(-c3ccc(C(=N)N)nc3)s2)cc1Cl.Cl [Compound 4b, 5-[5-(3-Chloro-4-methoxyphenyl)thiophen-2-yl]picolinamidine hydrochloride salt]",GI50,HCT-15 [1],1570 nM
same,GI50,KM12 [2],1810 nM
same,GI50,HCT-116 [3],1820 nM
same,GI50,CCRF-CEM [4],1180 nM
same,GI50,SW-620 [5],1790 nM
same,GI50,HCC-2998 [6],1860 nM
same,GI50,COLO 205,1940 nM
same,GI50,HT29 [7],1350 nM
same,IC50 at 48 h,[8],23700 ± 2500 nM
same,selectivity index (SI),[9],13.7
same,GI50,panel of 60 cell lines; read-out: Median GI50 (MG-MID),1730 nM
same,CC50,panel of 60 cell lines,8310 nM
same,inhibition at 10 µM,HT29 [14],97.5%
same,effect on activity of cleaved active caspase 3,cleaved caspase-3,devoid of any effect
same,GI50,SR [10],580 nM
same,GI50,RPMI-8226,2250 nM
same,GI50,MOLT-4 [11],1720 nM
same,magnitude of downregulation of topoII expression,[15],~50%
same,effect on concentration of Topo II protein,[16],significant reduction; also recorded: significantly downregulate
same,"GI% values, range over cell lines",60 cancer cell lines,−7.17 to −86.03%
same,inhibition at 10 µM,60 cancer cell lines,-19.9%
same,magnitude of downregulation of cdk1 expression,[17],~50%
same,effect on concentration of MAPK protein,[18],significant reduction
same,fold induction at 0.1 µM,p53,1.03 ± 0.08
same,GI50,K-562 [13],900 nM
same,GI50,HL-60 (TB),1660 nM
"COc1cc(-c2ccc(-c3ccc(C(=N)N)nc3)s2)cc(OC)c1OC.Cl [Compound 4c, 5-[5-(3,4,5-Trimethoxyphenyl)thiophen-2-yl]picolinamidine hydrochloride salt]",GI50,HCT-15 [1],2180 nM
same,GI50,KM12 [2],2780 nM
same,GI50,HCT-116 [3],1470 nM
same,CC50,"HCT-116 [3]; HCT-116, read-out: LC50",5600 nM
same,GI50,CCRF-CEM [4],2490 nM
same,GI50,SW-620 [5],2090 nM
same,GI50,HCC-2998 [6],2000 nM
same,CC50,HCC-2998 [6],7610 nM
same,GI50,COLO 205,1600 nM
same,CC50,COLO 205,6660 nM
same,GI50,HT29 [7],1370 nM
same,IC50 at 48 h,[8],51300 ± 9000 nM
same,selectivity index (SI),[9],21.5
same,GI50,"panel of 60 cell lines; read-out: GI50, range over cell lines",1370 to 2780 nM
same,GI50,panel of 60 cell lines; read-out: Median GI50 (MG-MID),2390 nM
same,CC50,panel of 60 cell lines,19500 nM
same,inhibition at 10 µM,HT29 [14],85.8%
same,inhibition at 10 µM,HCT-15 [19],78.6%
same,inhibition at 10 µM,HCC-2998 [20],87.9%
same,effect on activity of cleaved active caspase 3,cleaved caspase-3,devoid of any effect
same,increase in cleaved caspase 3 enzyme activity,"cleaved caspase-3; HepG2, did not achieve statistical significance (Fig. 5B)",~60%
same,GI50,SR [10],2480 nM
same,GI50,RPMI-8226,1670 nM
same,CC50,"RPMI-8226; RPMI-8226, read-out: LC50",9400 nM
same,GI50,MOLT-4 [11],2530 nM
same,inhibition at 10 µM,K-562 [21],94.4%
same,inhibition at 10 µM,HCT-116 [22],99%
same,inhibition at 10 µM,MOLT-4 [23],76.2%
same,magnitude of downregulation of topoII expression,[15],~70%
same,effect on concentration of Topo II protein,[16],significant reduction; also recorded: significantly downregulate
same,"GI% values, range over cell lines",60 cancer cell lines,50.93 to 99.05%
same,inhibition at 10 µM,60 cancer cell lines,52.6%
same,magnitude of downregulation of cdk1 expression,[17],~70%
same,effect on concentration of MAPK protein,[18],significant reduction
same,inhibition at 10 µM,CCRF-CEM [24],89.1%
same,inhibition at 10 µM,SR [12],93.7%
same,fold induction at 0.1 µM,p53,1.18 ± 0.1
same,inhibition at 10 µM,SW-620 [25],70.8%
same,GI50,K-562 [13],1390 nM
same,inhibition at 10 µM,KM12 [26],50.9%
same,GI50,HL-60 (TB),1870 nM
same,CC50,"HL-60 (TB); HL-60, read-out: LC50",9440 nM
"COc1cccc2c1C(=O)c1c(O)c3c(c(O)c1C2=O)C[C@@](O)(C(=O)CO)C[C@@H]3O[C@H]1C[C@H](N)[C@H](O)[C@H](C)O1 [Dox, Doxorubicin, reference compound]",IC50 at 48 h,[8],2900 ± 800 nM
same,effect on concentration of Topo II protein,[16],significantly downregulate
same,fold induction at 0.1 µM,p53,3.14 ± 0.81
